Where two headings read alike, the source gives them in different places.
Key:
[1] = Paroxetine drug interaction study: eliglustat pharmacokinetics in healthy adults; type: in vivo, human; conditions: for AUC: AUC0-τ; for AUC / AUC(0-inf) / Cmax: mean (SD); for AUC(0-inf): AUC0-∞
Summary of the method: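 Open-label, fixed-sequence study in healthy CYP2D6 non-poor metabolizers. Oral test compound 84 mg, fasted: single dose Day 1, BID Days 2–8, then BID with a strong CYP2D6 inhibitor 30 mg QD Days 9–18. Plasma sampled to 36 h Day 1, 12 h Day 8, 72 h Day 18, plus pre-dose samples. LC-MS/MS, LLOQ 0.5 ng/mL. Non-compartmental PK, tmax as median (min, max); ratios from log-transformed mixed-effects model.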

[2] = type: in vivo, human; conditions: for AUC: AUC0-τ; for AUC / AUC(0-inf) / Cmax: mean (SD); for AUC(0-inf): AUC0-∞; for Tmax: median (minimum, maximum)
Summary of the method: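 Open-label, fixed-sequence study in healthy CYP2D6 non-poor metabolizers. Oral test compound 84 mg, fasted: single dose Day 1, BID Days 2–8, then BID with a strong CYP3A/P-gp inhibitor 400 mg QD Days 9–15. Plasma sampled to 36 h Day 1, 12 h Day 8, 72 h Day 15, plus pre-dose samples. LC-MS/MS, LLOQ 0.2 ng/mL. Non-compartmental PK; ratios from log-transformed mixed-effects model with 90% CI.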

[3] = Rifampin drug interaction study: eliglustat pharmacokinetics in healthy adults; type: in vivo, human; conditions: for increase in eliglustat AUC: single infusion of rifampin 600 mg with single oral dose of eliglustat 127 mg; for Ratio (%) of geometric least squares mean, AUC0-t: 0 to 12 h
[4] = CYP2D6 EMs only, eliglustat 84 mg BID with paroxetine 30 mg QD
[5] = CYP2D6 non-PMs, eliglustat 84 mg BID with paroxetine 30 mg QD
[6] = human, plasma, oral, 84 mg, eliglustat 84 mg single dose, Day 1, all (N = 36)
[7] = CYP2D6 EMs only, eliglustat 84 mg BID with ketoconazole 400 mg QD
[8] = CYP2D6 non-PMs, eliglustat 84 mg BID with ketoconazole 400 mg QD
[9] = human, plasma, oral, 84 mg, eliglustat 84 mg BID, Days 2 to 8, all (N = 33)
[10] = human, plasma, oral, eliglustat 84 mg BID + ketoconazole 400 mg QD, Days 9 to 15, all (N = 33)
[11] = CYP2D6 PMs, eliglustat 84 mg BID with oral rifampin 600 mg QD
[12] = CYP2D6 PMs, multiple dose Day 6, test 600 mg rifampin oral QD + 84 mg eliglustat oral BID (N = 6) vs reference 84 mg eliglustat oral BID alone (N = 6)
[13] = CYP2D6 non-PMs, eliglustat 127 mg BID with oral rifampin 600 mg QD
[14] = CYP2D6 non-PMs, multiple dose Day 6, test 600 mg rifampin oral QD + 127 mg eliglustat oral BID (N = 18) vs reference 127 mg eliglustat oral BID alone (N = 19)

CCCCCCCC(=O)N[C@H](CN1CCCC1)[C@H](O)c1ccc2c(c1)OCCO2 [eliglustat]
increase in eliglustat AUC0-τ compared to eliglustat alone [1, 4]: 8.4 fold
increase in eliglustat Cmax compared to eliglustat alone [1, 4]: 7.0 fold
increase in eliglustat AUC0-τ (exposure) compared to eliglustat alone [1, 5]: 8.9 fold
increase in eliglustat Cmax compared to eliglustat alone [1, 5]: 7.3 fold
Ratio (%) of geometric least squares mean, AUC0-t ([1]; all subjects, multiple dose, test 30 mg paroxetine oral QD + 84 mg eliglustat oral BID (N = 33) vs reference 84 mg eliglustat oral BID alone (N = 34), 0 to 12 h): 8.93%
Ratio (%) of geometric least squares mean, Cmax ([1]; all subjects, multiple dose, test 30 mg paroxetine oral QD + 84 mg eliglustat oral BID (N = 33) vs reference 84 mg eliglustat oral BID alone (N = 36)): 7.31%
Tmax ([1]; eliglustat 84 mg BID, Days 2 to 8, all (N = 36), median (minimum, maximum)): 2.0 (0.5–3.0) h
Tmax ([1]; human, plasma, oral, 84 mg): 2 h
half-life ([1]; human, plasma, oral, 84 mg): 4.2 h
AUC ([1]; human, plasma, oral, 84 mg, eliglustat 84 mg BID, Days 2 to 8, CYP2D6 EMs only (N = 33), 0 to 12 h): 120 ng·h/mL
AUC ([1]; human, plasma, oral, 84 mg, eliglustat 84 mg BID, Days 2 to 8, all (N = 34), 0 to 12 h): 120 ng·h/mL
AUC(0-inf) ([1]; human, plasma, oral, 84 mg, eliglustat 84 mg single dose, Day 1, CYP2D6 EMs only (N = 28)): 77.4 ng·h/mL
AUC(0-inf) ([1]; human, plasma, oral, 84 mg, eliglustat 84 mg single dose, Day 1, all (N = 30)): 78.1 ng·h/mL
Cmax ([1]; human, plasma, oral, 84 mg, eliglustat 84 mg BID, Days 2 to 8, CYP2D6 EMs only (N = 33)): 19.4 ng/mL
Cmax ([1]; human, plasma, oral, 84 mg, eliglustat 84 mg BID, Days 2 to 8, all (N = 36)): 19.3 ng/mL
Cmax ([1]; human, plasma, oral, 84 mg, eliglustat 84 mg single dose, Day 1, CYP2D6 EMs only (N = 33)): 10.9 ng/mL
Cmax [1, 6]: 10.7 ng/mL
AUC ([1]; human, plasma, oral, eliglustat 84 mg BID + paroxetine 30 mg QD, Days 9 to 18, CYP2D6 EMs only (N = 30), 0 to 12 h): 847 ng·h/mL
Cmax ([1]; human, plasma, oral, eliglustat 84 mg BID + paroxetine 30 mg QD, Days 9 to 18, CYP2D6 EMs only (N = 30)): 110 ng/mL
Cmax ([1]; human, plasma, oral, eliglustat 84 mg BID + paroxetine 30 mg QD, Days 9 to 18, all (N = 33)): 110 ng/mL
increase in eliglustat AUC0-τ compared to eliglustat alone [2, 7]: 4.4 fold
increase in eliglustat Cmax compared to eliglustat alone [2, 7]: 4.0 fold
increase in eliglustat AUC0-τ (exposure) compared to eliglustat alone [2, 8]: 4.3 fold
increase in eliglustat Cmax compared to eliglustat alone [2, 8]: 3.8 fold
Ratio (%) of geometric least squares mean, Cmax ([2]; all subjects, multiple dose, test 400 mg ketoconazole oral QD + 84 mg eliglustat oral BID (N = 33) vs reference 84 mg eliglustat oral BID alone (N = 33)): 3.84%
Ratio (%) of geometric least squares mean, AUC0-t ([2]; all subjects, multiple dose, test 400 mg ketoconazole oral QD + 84 mg eliglustat oral BID (N = 33) vs reference 84 mg eliglustat oral BID alone (N = 33), 0 to 12 h): 4.27%
increase in eliglustat exposure ([2]; co-administered with ketoconazole (discussion, rounded)): 4 fold
half-life ([2]; human, plasma, oral, 84 mg): 5.1 h
AUC ([2]; human, plasma, oral, 84 mg, eliglustat 84 mg BID, Days 2 to 8, CYP2D6 EMs only (N = 31), 0 to 12 h): 119 ng·h/mL
AUC ([2]; human, plasma, oral, 84 mg, eliglustat 84 mg BID, Days 2 to 8, all (N = 33), 0 to 12 h): 113 ng·h/mL
AUC(0-inf) ([2]; human, plasma, oral, 84 mg, eliglustat 84 mg single dose, Day 1, CYP2D6 EMs only (N = 32)): 77.2 ng·h/mL
AUC(0-inf) ([2]; human, plasma, oral, 84 mg, eliglustat 84 mg single dose, Day 1, all (N = 34)): 73.2 ng·h/mL
Cmax ([2]; human, plasma, oral, 84 mg, eliglustat 84 mg BID, Days 2 to 8, CYP2D6 EMs only (N = 31)): 19.5 ng/mL
Cmax [2, 9]: 18.6 ng/mL
Cmax ([2]; human, plasma, oral, 84 mg, eliglustat 84 mg single dose, Day 1, CYP2D6 EMs only (N = 34)): 10.3 ng/mL
Cmax [2, 6]: 9.87 ng/mL
Tmax [2, 9]: 2 h
Tmax [2, 6]: 1.6 h
AUC ([2]; human, plasma, oral, eliglustat 84 mg BID + ketoconazole 400 mg QD, Days 9 to 15, CYP2D6 EMs only (N = 31), 0 to 12 h): 501 ng·h/mL
AUC ([2]; human, plasma, oral, eliglustat 84 mg BID + ketoconazole 400 mg QD, Days 9 to 15, all (N = 33), 0 to 12 h): 474 ng·h/mL
Cmax ([2]; human, plasma, oral, eliglustat 84 mg BID + ketoconazole 400 mg QD, Days 9 to 15, CYP2D6 EMs only (N = 31)): 71 ng/mL
Cmax [2, 10]: 67.2 ng/mL
Tmax [2, 10]: 2.3 h
increase in eliglustat AUC ([3]; CYP2D6 EMs): 24%
reduction of eliglustat AUC0-τ compared with eliglustat alone [3, 11]: > 95%
reduction of eliglustat Cmax compared with eliglustat alone [3, 11]: > 95%
Ratio (%) of geometric least squares mean, Cmax [3, 12]: 0.05%
Ratio (%) of geometric least squares mean, AUC0-t [3, 12]: 0.04%
effect on mean eliglustat exposure ([3]; CYP2D6 PMs, single 30-min infusion of rifampin 600 mg with single oral dose of eliglustat 84 mg): no effect
Ratio (%) of geometric least squares mean, AUC0-∞ ([3]; CYP2D6 PMs, single dose Day 1, test 600 mg rifampin IV + 84 mg eliglustat oral (N = 6) vs reference 84 mg eliglustat oral (N = 5)): 0.95%
Ratio (%) of geometric least squares mean, Cmax ([3]; CYP2D6 PMs, single dose Day 1, test 600 mg rifampin IV + 84 mg eliglustat oral (N = 6) vs reference 84 mg eliglustat oral (N = 6)): 0.97%
reduction of eliglustat AUC0-τ (exposure) compared with eliglustat alone [3, 13]: > 85%
reduction of eliglustat Cmax compared with eliglustat alone [3, 13]: > 85%
Ratio (%) of geometric least squares mean, Cmax [3, 14]: 0.16%
Ratio (%) of geometric least squares mean, AUC0-t [3, 14]: 0.15%
Ratio (%) of geometric least squares mean, AUC0-∞ ([3]; CYP2D6 non-PMs, single dose Day 1, test 600 mg rifampin IV + 127 mg eliglustat oral (N = 17) vs reference 127 mg eliglustat oral alone (N = 19)): 1.19%
Ratio (%) of geometric least squares mean, Cmax ([3]; CYP2D6 non-PMs, single dose Day 1, test 600 mg rifampin IV + 127 mg eliglustat oral (N = 19) vs reference 127 mg eliglustat oral alone (N = 19)): 1.19%
increase in eliglustat AUC ([3]; URMs): 11%
Cmax ([3]; human, plasma, iv, Cmax, CYP2D6 non-PMs (N = 19), eliglustat 127 mg single dose + rifampin 600 mg IV single dose, concomitant period Day 1, mean (SD)): 17.9 ng/mL
half-life ([3]; human, plasma, iv, t1/2z, CYP2D6 PMs, eliglustat 84 mg single dose + rifampin 600 mg IV single dose, concomitant period Day 1, mean (SD)): 6.9 h
Tmax ([3]; human, plasma, iv, tmax, CYP2D6 PMs, eliglustat 84 mg single dose + rifampin 600 mg IV single dose, concomitant period Day 1, median (minimum, maximum)): 4 h

— publication PMC6976987 (Molecular Genetics and Metabolism Reports, 2020)
